Tests used:
[1] = molecular target: T1, Polyunsaturated fatty acid 5-lipoxygenase (Rattus norvegicus, UniProt P12527); experiment: Inhibition of 5-LOX in RBL1 cells assessed as reduction in LTB4 production using A23187-induced arachidonic acid as substrate preincubated for 2 hrs followed by A23187 addition measured after 15 mins by LC-MS/MS analysis; format: cell-based
T1 sequence (P12527 whole entry): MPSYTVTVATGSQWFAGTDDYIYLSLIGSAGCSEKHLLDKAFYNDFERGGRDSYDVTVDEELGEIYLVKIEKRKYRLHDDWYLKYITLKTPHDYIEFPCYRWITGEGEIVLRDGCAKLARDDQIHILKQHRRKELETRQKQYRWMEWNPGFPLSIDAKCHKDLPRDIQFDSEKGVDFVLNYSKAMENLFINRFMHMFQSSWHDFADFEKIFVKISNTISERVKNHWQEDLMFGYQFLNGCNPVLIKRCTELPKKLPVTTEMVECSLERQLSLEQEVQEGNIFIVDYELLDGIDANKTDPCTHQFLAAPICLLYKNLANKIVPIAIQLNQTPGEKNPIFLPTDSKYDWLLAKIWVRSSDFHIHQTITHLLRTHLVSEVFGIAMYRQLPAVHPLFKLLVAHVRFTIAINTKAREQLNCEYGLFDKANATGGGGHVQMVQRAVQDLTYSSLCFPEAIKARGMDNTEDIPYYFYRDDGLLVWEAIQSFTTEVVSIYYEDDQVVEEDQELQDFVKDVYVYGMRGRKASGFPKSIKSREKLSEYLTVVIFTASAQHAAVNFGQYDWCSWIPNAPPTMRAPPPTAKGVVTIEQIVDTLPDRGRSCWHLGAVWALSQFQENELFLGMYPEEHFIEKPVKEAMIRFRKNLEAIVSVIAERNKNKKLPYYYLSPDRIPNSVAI
Method in brief: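 RBL-1 cells incubated 2 h with test compound at several concentrations, then A23187 (12 μM) added for 15 min to trigger arachidonic acid release; LTB4 in culture supernatant quantified by LC–MS/MS. Triplicate samples per concentration; IC50 with 95% confidence interval from sigmoidal curve fit.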

Cyclooxygenase = molecular target: T2, Cyclooxygenase (Rattus norvegicus, UniProt P35355+Q63921); experiment: Inhibition of COX in RBL1 cells assessed as reduction in PGE2/D2 production using A23187-induced arachidonic acid as substrate preincubated for 2 hrs followed by A23187 addition measured after 15 mins by LC-MS/MS analysis; format: cell-based
T2 sequence (P35355 whole entry): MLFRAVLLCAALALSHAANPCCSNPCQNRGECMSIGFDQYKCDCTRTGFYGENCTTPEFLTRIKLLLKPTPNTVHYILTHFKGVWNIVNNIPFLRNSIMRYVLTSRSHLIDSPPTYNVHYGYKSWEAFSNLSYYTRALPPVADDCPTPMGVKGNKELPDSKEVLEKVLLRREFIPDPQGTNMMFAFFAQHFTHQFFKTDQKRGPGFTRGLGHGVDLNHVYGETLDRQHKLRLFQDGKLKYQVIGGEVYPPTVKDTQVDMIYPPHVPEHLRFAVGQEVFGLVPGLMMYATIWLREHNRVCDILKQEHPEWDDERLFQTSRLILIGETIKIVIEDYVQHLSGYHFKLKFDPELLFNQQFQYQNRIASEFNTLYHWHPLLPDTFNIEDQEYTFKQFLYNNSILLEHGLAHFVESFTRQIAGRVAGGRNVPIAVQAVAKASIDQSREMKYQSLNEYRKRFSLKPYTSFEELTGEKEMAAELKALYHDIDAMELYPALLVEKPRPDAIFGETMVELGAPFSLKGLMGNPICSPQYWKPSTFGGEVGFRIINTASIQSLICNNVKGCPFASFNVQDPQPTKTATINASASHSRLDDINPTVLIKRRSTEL
T2 sequence (Q63921 whole entry): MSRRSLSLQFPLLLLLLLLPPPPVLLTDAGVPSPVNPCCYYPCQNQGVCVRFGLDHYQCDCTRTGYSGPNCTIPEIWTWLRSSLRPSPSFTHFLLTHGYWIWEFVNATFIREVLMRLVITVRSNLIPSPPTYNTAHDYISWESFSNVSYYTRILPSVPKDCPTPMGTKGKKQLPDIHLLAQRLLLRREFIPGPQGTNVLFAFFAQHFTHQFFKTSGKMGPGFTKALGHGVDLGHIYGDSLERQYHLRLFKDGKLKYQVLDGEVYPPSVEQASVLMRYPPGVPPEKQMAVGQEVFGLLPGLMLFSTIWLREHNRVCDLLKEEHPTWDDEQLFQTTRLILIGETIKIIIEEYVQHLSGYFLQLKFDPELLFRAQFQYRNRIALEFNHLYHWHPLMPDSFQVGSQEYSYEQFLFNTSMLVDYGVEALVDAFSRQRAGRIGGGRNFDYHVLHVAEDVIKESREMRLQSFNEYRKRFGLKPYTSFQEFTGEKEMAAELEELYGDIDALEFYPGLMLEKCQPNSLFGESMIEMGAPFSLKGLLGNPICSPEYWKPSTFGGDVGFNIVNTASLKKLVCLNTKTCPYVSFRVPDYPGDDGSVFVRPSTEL

[2] = Dissociation constant, pKa of the compound by capillary electrophoresis method; format: physicochemical
[3] = Effective permeability of the compound by PAMPA; format: ADME; conditions: read-out: Peff
Method in brief: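 PAMPA run externally; effective permeability reported together with membrane retention and log apparent permeability coefficient.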

[4] = n-Octanol-aqueous buffer distribution coefficient, log D of the compound at pH 7.4 by LC-MS method; format: physicochemical
[5] = Effective permeability of the compound assessed as membrane retention by PAMPA relative to control; format: ADME

IC50 [1] | IC50 (Cyclooxygenase) | SMILES | pKa [2] | Papp [3] | logD [4] | R% [5]
> 100 µM | 28.1 µM | CC(C)Cc1ccc(C2CC(O)=CC2=O)cc1 (centres undefined) | – | – | – | –
7.6 µM | > 100 µM | CC(C)Cc1ccc(C(C)C2(O)CSC2)cc1 (centres undefined) | – | – | – | –
20.2 µM | 14.6 µM | CC(C)Cc1ccc(C(C)C2(O)CS(=O)(=O)C2)cc1 (centres undefined) | – | – | – | –
> 100 µM | 31.8 µM | CC(C)Cc1ccc(C(C)c2nnn[nH]2)cc1 (centres undefined) | – | – | – | –
8.4 µM | 34.1 µM | CC(C)Cc1ccc(C(C)C2(O)COC2)cc1 (centres undefined) | – | – | – | –
> 100 µM | – | CC(C)Cc1ccc(C(C)C(=O)O)cc1 (centres undefined) [IBUPROFEN] | – | – | – | –

The remaining lines, values behind:

SMILES | IC50 [1] | IC50 (Cyclooxygenase) | pKa [2] | Papp [3] | logD [4] | R% [5]
CC(C)Cc1ccc(C(C)C2(O)C[S+]([O-])C2)cc1 (centres undefined) | 11.7 µM | 17.4 µM | – | – | – | –
O=S1(=O)CC(O)(CCc2ccccc2)C1 | – | – | 9.31 | 12.2 ×10⁻⁶ cm/s | 1.24 | 10.7%
[O-][S+]1CC(O)(CCc2ccccc2)C1 (centres undefined) | – | – | > 12 | 6.23 ×10⁻⁶ cm/s | 1.22 | 10%
OC1(CCc2ccccc2)CSC1 | – | – | > 12 | 13.2 ×10⁻⁶ cm/s | 2.99 | 11.4%
OC1(CCc2ccccc2)COC1 | – | – | > 12 | 8.27 ×10⁻⁶ cm/s | 2.07 | -11.9%

Source: ChEMBL document CHEMBL4190334, “Evaluation of Oxetan-3-ol, Thietan-3-ol, and Derivatives Thereof as Bioisosteres of the Carboxylic Acid Functional Group” (ACS Med Chem Lett, 2017)
